Published values gathered from unrelated publications.
OPRD1: Delta-type opioid receptor (OPRD1, Homo sapiens, UniProt P41143)
CA2: Carbonic anhydrase 2 (CA2, Homo sapiens, UniProt P00918)
PLG trypsin-like site: Plasminogen, trypsin-like site (PLG, Homo sapiens, UniProt P00747)
HTR3A: 5-hydroxytryptamine receptor 3A (HTR3A, Homo sapiens, UniProt P46098)

Compound | target | test | conditions | measurement | result
CCC(C)[C@@H](CNC)N1CCN(CCC23CC4CC(CC(C4)C2)C3)[C@H](C(C)C)C1 (some centres unmarked) | OPRD1 | cell-free assay | – | IC50 | > 10 µM
On1ccccc1=S | CA2 | enzyme activity, inhibitor, absorbance | – | Ki | 567 µM
Cc1cn([C@@H]2CC[C@H](OC(C(=O)O)C(=O)O)C2)c(=O)[nH]c1=O | Gag-Pol polyprotein, reverse transcriptase (gag-pol, Human immunodeficiency virus 1, UniProt P03366) | enzyme activity, inhibitor, radiometric | – | IC50 | 20 µM
CCC[C@H](CNC)NC[C@@H](CCC)NCCC1CC2CCC1C2 (some centres unmarked) | OPRD1 | cell-free assay | – | IC50 | > 10 µM
O=c1c(O)c(-c2ccc(O[C@@H]3O[C@H](CO)[C@@H](O)[C@H](O)[C@H]3O)c(O)c2)oc2cc(O)cc(O)c12 | CA2 | enzyme activity, inhibitor, absorbance | – | Ki | 0.0222 µM
O=C(CCCOc1cccc(Br)c1)N[C@H]1C[C@@H]2C[C@@H]2C1=O (relative stereo) | Transcriptional activator protein LasR (lasR, Pseudomonas aeruginosa, UniProt P25084, A127W) | reporter gene, agonist | – | EC50 | 0.2 µM
CC(C)(C)[C@H](NC(=O)[C@H](CCCNC(=N)N)NC(=O)Cc1ccc(CNC(=N)N)cc1)C(=O)N[C@@H](CCONC(=N)N)C(=O)NCc1ccc(C(=N)N)cc1 | PLG trypsin-like site | enzyme activity, inhibitor | pH 8 | Ki | 3.1 µM
COc1cc(C(=O)N2CC[C@@H](O)[C@@H](N)C2)cc2nc(-c3cc4ccccc4n3CC3CC3)n(C)c12 | HTR3A | calcium signal, agonist | – | EC50 | 50.1 µM
On1ccc2ccccc2c1=S | CA2 | enzyme activity, inhibitor, absorbance | pH 8 | Ki | 15 µM
CNC[C@@H](Cc1ccc(O)cc1)N1CCN(CC2CCCCCC2)[C@@H](C(C)C)C1 | OPRD1 | cell-free assay | – | IC50 | > 10 µM
CC(C)(C)[C@H](NC(=O)[C@H](CCCNC(=N)N)NC(=O)Cc1ccc(CNC(=N)N)cc1)C(=O)N[C@@H](CCCNC(=N)N)C(=O)NCc1ccc(C(=N)N)cc1 | PLG trypsin-like site | enzyme activity, inhibitor | pH 8 | Ki | 3.5 µM
CCOC(=O)c1cncn1[C@@H](C)c1ccc(C2(C(F)(F)F)N=N2)cc1 | HTR3A | ion current, two-electrode voltage clamp | oocytes | IC50 | 9 µM
CC(C)(C)[C@H](NC(=O)[C@H](CCONC(=N)N)NC(=O)Cc1ccc(CN)cc1)C(=O)N[C@@H](CCONC(=N)N)C(=O)NCc1ccc(C(=N)N)cc1 | PLG trypsin-like site | enzyme activity, inhibitor | pH 8 | Ki | 19 µM
CS(=O)(=O)c1cccc(OCCCC(=O)N[C@H]2C[C@@H]3C[C@@H]3C2=O)c1 (relative stereo) | Transcriptional activator protein LasR (lasR, Pseudomonas aeruginosa, UniProt P25084, A127W/Y93F) | reporter gene, agonist | – | EC50 | 0.35 µM
CCC(C)[C@@H](CNC)N1CCN(CCCC2CCCCC2)[C@H](C(C)C)C1 (some centres unmarked) | OPRD1 | cell-free assay | – | IC50 | > 10 µM
CC[C@H](C)[C@H](NC(=O)[C@H](Cc1ccccc1)NC(=O)[C@H](CC(=O)O)NC(=O)[C@H](CCCNC(=N)N)NC(=O)[C@@H](NC(=O)[C@H](C)NC(=O)[C@H](CC(C)C)NC(=O)[C@H](CC(N)=O)NC(=O)[C@H](CC(=O)O)NC(=O)[C@H](CC(C)C)NC(=O)[C@@H](NC(=O)[C@@H](NC(=O)[C@H](CO)NC(=O)[C@H](CCSC)NC(=O)[C@H](CCC(=O)O)NC(=O)[C@H](CC(=O)O)NC(=O)[C@H](CO)NC(=O)[C@H](Cc1ccccc1)NC(=O)[C@H](CO)NC(=O)CNC(=O)[C@H](CC(=O)O)NC(=O)[C@H](C)NC(=O)[C@@H](N)Cc1c[nH]cn1)[C@@H](C)O)[C@@H](C)CC)[C@@H](C)O)C(=O)N[C@@H](CC(N)=O)C(=O)N[C@@H](Cc1c[nH]c2ccccc12)C(=O)N[C@@H](CC(C)C)C(=O)N[C@H](C(=O)N[C@@H](CCC(N)=O)C(=O)N[C@H](C(=O)N[C@@H](CCCCN)C(=O)N[C@H](C(=O)N[C@H](C(=O)N[C@@H](CC(=O)O)C(=O)O)[C@@H](C)O)[C@@H](C)CC)[C@@H](C)O)[C@@H](C)CC | Gastric inhibitory polypeptide receptor (GIPR, Homo sapiens, UniProt P48546) | reporter gene, agonist, luciferase | – | EC50 | > 1 µM
CC(=O)Nc1ccc(O)cc1 | NAD(P)H dehydrogenase [quinone] 1 (NQO1, Homo sapiens, UniProt P15559) | enzyme activity, inhibitor, absorbance | – | Ki | > 1000 µM
